Results reported in ChEMBL document CHEMBL6115053, “Optimization and Characterization of N-Acetamide Indoles as Antimalarials That Target PfATP4” (J Med Chem, 2025).
Converted amounts (≈) assume the structure as drawn. “And” between values parts separate entries of the source, which are not always exact repeats. Equal entries are not always repeated. The source made the active and inactive calls. The rule behind the calls is not given here.

Assays:
Plasmodium falciparum [1] = assay: Antiplasmodial activity against asexual Plasmodium falciparum 3D7 infected in human […] cells assessed as reduction in parasite growth measured for 72 hrs by LDH assay; format: functional, organism-based; details: 3D7, 72 h
HepG2 = assay: Cytotoxicity against human HepG2 cells assessed as inhibition of cell growth incubated for 48 hrs by celltiterglo assay; format: toxicity, cell-based; details: hepg2, 48 h
[2] = Aqueous solubility in PBS buffer at pH 7.4; format: physicochemical
[3] = Metabolic stability in human liver microsome assessed as intrinsic clearance; format: ADME; details: microsomes
[4] = Metabolic stability in mouse liver microsome assessed as intrinsic clearance; format: ADME; details: microsomes
[5] = Metabolic stability in rat hepatocyte […] assessed as intrinsic clearance measured per 10^6 cells; format: ADME, cell-based; details: hepatocytes
[6] = Lipophilicity, logD of compound at pH 7.4 by shake-flask method; format: physicochemical; details: buffer
Plasmodium falciparum [7] = assay: Antiplasmodial activity against Plasmodium falciparum 3D7 infected in human […] cells incubated for 72 hrs; format: functional, organism-based; details: 3D7, 72 h
Plasmodium falciparum [8] = assay: Antiplasmodial activity against W454-resistant population 1 Plasmodium falciparum 3D7 harboring Plasmodium falciparum ATP4 L928F mutant by LDH assay; format: functional, organism-based
Plasmodium falciparum [9] = assay: Antiplasmodial activity against W454-resistant population 2 Plasmodium falciparum 3D7 harboring Plasmodium falciparum ATP4 L928F mutant by LDH assay; format: functional, organism-based
Plasmodium falciparum [10] = assay: Antiplasmodial activity against W454-resistant population 3 Plasmodium falciparum 3D7 harboring Plasmodium falciparum ATP4 L928F mutant by LDH assay; format: functional, organism-based
Plasmodium falciparum [11] = assay: Antiplasmodial activity against Plasmodium falciparum Dd2-B2; format: functional, organism-based
Plasmodium falciparum [12] = assay: Antiplasmodial activity against Plasmodium falciparum Dd2-B2 assessed as parasite clearance at 3 times IC90 incubated for 5 days; format: functional, organism-based; details: time 5.0 day
Plasmodium falciparum [13] = assay: Antiplasmodial activity against Plasmodium falciparum Dd2-B2 assessed as parasite clearance at 3 times IC90 incubated for 42 days by flow cytometry analysis; format: functional, organism-based; details: time 42.0 day
Plasmodium falciparum [14] = assay: Antiplasmodial activity against Plasmodium falciparum Dd2-B2 assessed as reduction in recrudescence measured for 42 days by flow cytometry; format: functional, organism-based; details: time 42.0 day
Plasmodium falciparum [15] = assay: Antiplasmodial activity against asexual blood stage Plasmodium falciparum Dd2-B2 assessed as parasite recrudescence by measuring minimum inoculum of resistance measured for 40 days by flow cytometry; format: functional; details: time 40 day
Plasmodium falciparum [16] = assay: Antiplasmodial activity against Plasmodium falciparum 3D7 harboring Plasmodium falciparum ATP4 […] mutant by SYBR green staining based flow cytometry analysis; format: functional, organism-based
Plasmodium falciparum [17] = assay: Antiplasmodial activity against multidrug-resistant Plasmodium falciparum Dd2 harboring plasmodium falciparum ATP4 I398F/P990R/D1247Y mutant by SYBR green staining based analysis; format: functional, organism-based
Plasmodium falciparum [18] = assay: Antiplasmodial activity against multidrug-resistant Plasmodium falciparum Dd2 harboring plasmodium falciparum ATP4 G358S mutant by SYBR green staining based analysis; format: functional, organism-based
Plasmodium falciparum [19] = assay: Antiplasmodial activity against N-(2,6-difluorophenyl)-2-(6-(5-methyl-1,3,4-oxadiazol-2-yl)-1H-indol-1-yl)acetamide-resistant Plasmodium falciparum Dd2 harboring plasmodium falciparum ATP4 F156L mutant by SYBR green staining based analysis; format: functional, organism-based
Plasmodium falciparum [20] = assay: Antiplasmodial activity against N-(2,6-difluorophenyl)-2-(6-(5-methyl-1,3,4-oxadiazol-2-yl)-1H-indol-1-yl)acetamide-resistant Plasmodium falciparum Dd2 harboring plasmodium falciparum ATP4 D425E mutant by SYBR green staining based analysis; format: functional, organism-based
Plasmodium falciparum [21] = assay: Antiplasmodial activity against N-(2,6-difluorophenyl)-2-(6-(5-methyl-1,3,4-oxadiazol-2-yl)-1H-indol-1-yl)acetamide-resistant Plasmodium falciparum Dd2 harbouring ATP4 genome with 2.8 fold CNV by SYBR green staining based analysis; format: functional, organism-based
Plasmodium falciparum [22] = assay: Antiplasmodial activity against Plasmodium falciparum 3D7 infected in RBC assessed as reduction in parasite growth measured for 8 hrs by Giemsa-staining based microscopic analysis; format: functional, organism-based
Procedure, shortened: (§1)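 Giemsa-stained thin smears were read at 8 h and the percentages of extracellular and intracellular parasites counted, compared with untreated parasites at 0 h.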

Plasmodium falciparum [23] = assay: Antiplasmodial activity against Plasmodium falciparum 3D7 infected in RBC assessed as reduction in extracellular parasite growth at 0.03 uM measured for 8 hrs by Giemsa-staining based microscopic analysis; format: functional; parameters: scale not given: the % may be the effect or the level left; procedure, shortened: as §1
Plasmodium falciparum [24] = assay: Antimalarial activity against Plasmodium falciparum NF54 infected assessed as inhibition of male gamete formation incubated for 48 hrs by automated bright field microscopic analysis; format: functional, organism-based; details: NF54, 48 h
Plasmodium falciparum [25] = assay: Antimalarial activity against Plasmodium falciparum NF54 infected assessed as inhibition of female gamete formation incubated for 48 hrs by automated bright field microscopic analysis; format: functional, organism-based; details: NF54, 48 h
Plasmodium falciparum [26] = assay: Antiplasmodial activity against Plasmodium falciparum 3D7 infected in RBC assessed as reduction in nucleotide level at 20 nM incubated for 5 hrs by LC-MS analysis; format: functional, organism-based
Plasmodium falciparum [27] = assay: Antiplasmodial activity against Plasmodium falciparum 3D7 infected in RBC assessed as reduction in pyrimidine-deoxyribonucleotides level at 20 nM incubated for 5 hrs by LC-MS analysis; format: functional, organism-based
Plasmodium falciparum [28] = assay: Antiplasmodial activity against Plasmodium falciparum 3D7 infected in RBC assessed as reduction in deoxythymidine triphosphate level at 20 nM incubated for 5 hrs by LC-MS analysis; format: functional, organism-based
Plasmodium falciparum [29] = assay: Antiplasmodial activity against Plasmodium falciparum 3D7 infected in RBC assessed as reduction in deoxythymidine diphosphate level at 20 nM incubated for 5 hrs by LC-MS analysis; format: functional, organism-based
Plasmodium falciparum [30] = assay: Antiplasmodial activity against Plasmodium falciparum 3D7 infected in RBC assessed as reduction in deoxycytidine monophosphate level at 20 nM incubated for 5 hrs by LC-MS analysis; format: functional, organism-based
Plasmodium falciparum [31] = assay: Antiplasmodial activity against Plasmodium falciparum 3D7 infected in RBC assessed as reduction in extracellular parasite growth at 6.7 nM measured for 8 hrs by Giemsa-staining based microscopic analysis; format: functional; parameters: scale not given: the % may be the effect or the level left; procedure, shortened: as §1
Plasmodium berghei [32] = assay: Antimalarial activity against Plasmodium berghei ANKA infected in female BALB/c mouse assessed as parasitemia at 30 mg/kg, po measured for 2 to 72 hrs post infection by Giemsa staining based light microscopy; format: functional; details: time 2-72 hrs
Plasmodium berghei [33] = assay: Antimalarial activity against Plasmodium berghei ANKA infected in female BALB/c mouse assessed as reduction in parasitemia at 30 mg/kg, po measured for 2 to 72 hrs post infection by Giemsa staining based light microscopy; format: functional; parameters: scale not given: the % may be the effect or the level left; details: time 2-72 hrs
[34] = biological target: T1, P-type sodium-transporting ATPase4 (Plasmodium falciparum (isolate 3D7), UniProt A0A143ZZK9); assay: Inhibition of Plasmodium falciparum 3D7 ATP4
T1 sequence (A0A143ZZK9 whole entry): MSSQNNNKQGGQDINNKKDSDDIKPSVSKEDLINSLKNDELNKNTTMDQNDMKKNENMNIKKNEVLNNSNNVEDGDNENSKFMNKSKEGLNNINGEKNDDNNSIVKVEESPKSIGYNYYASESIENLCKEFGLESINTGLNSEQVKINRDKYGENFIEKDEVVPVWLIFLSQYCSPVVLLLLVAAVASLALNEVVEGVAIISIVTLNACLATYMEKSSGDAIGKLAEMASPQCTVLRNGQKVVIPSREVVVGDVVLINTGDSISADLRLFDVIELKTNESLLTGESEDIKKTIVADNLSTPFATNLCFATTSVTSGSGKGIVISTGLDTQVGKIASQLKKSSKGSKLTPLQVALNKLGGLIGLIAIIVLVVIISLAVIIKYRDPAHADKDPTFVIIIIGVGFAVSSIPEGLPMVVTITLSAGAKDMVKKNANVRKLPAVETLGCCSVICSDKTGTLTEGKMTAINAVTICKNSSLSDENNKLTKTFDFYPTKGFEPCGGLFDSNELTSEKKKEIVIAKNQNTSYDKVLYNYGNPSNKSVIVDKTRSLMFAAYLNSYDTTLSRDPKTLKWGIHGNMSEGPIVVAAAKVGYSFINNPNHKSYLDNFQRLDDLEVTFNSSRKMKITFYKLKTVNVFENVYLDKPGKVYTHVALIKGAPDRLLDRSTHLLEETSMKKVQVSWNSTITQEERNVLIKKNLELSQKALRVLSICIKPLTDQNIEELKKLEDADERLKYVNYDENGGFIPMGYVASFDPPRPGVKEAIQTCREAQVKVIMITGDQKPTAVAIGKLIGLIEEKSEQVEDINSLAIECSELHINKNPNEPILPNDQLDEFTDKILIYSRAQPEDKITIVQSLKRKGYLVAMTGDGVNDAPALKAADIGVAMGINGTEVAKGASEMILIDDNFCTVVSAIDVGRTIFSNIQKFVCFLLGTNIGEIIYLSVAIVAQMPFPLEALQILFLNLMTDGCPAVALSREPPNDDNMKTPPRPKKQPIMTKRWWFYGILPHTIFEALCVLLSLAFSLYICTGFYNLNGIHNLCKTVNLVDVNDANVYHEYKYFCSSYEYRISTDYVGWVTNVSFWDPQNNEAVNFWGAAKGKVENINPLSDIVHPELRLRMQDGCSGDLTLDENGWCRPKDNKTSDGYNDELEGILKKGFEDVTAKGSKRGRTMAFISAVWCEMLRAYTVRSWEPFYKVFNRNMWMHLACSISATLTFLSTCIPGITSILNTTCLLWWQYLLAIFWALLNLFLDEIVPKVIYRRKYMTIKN

[35] = Inhibition of Plasmodium falciparum Dd2 ATP4 G358S mutant assessed as reduction in Na+-ATPase activity incubated for 10 mins in presence of ATP
Procedure, shortened: (§2)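 Membranes were prepared from Dd2-Polδ parasites (wild-type PfATP4) or Dd2-Polδ-PfATP4G358S parasites. ATPase activity was read as Pi production, with 1 mM Na2ATP, at high [Na+] (152 mM) and low [Na+] (2 mM). PfATP4-associated activity is the high-Na+ minus low-Na+ Pi, expressed as % of the high-Na+ control, over a concentration range. Data are means ± SEM of 2–5 independent membrane preparations.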

[36] = Inhibition of Plasmodium falciparum Dd2 ATP4 assessed as reduction in Na+-ATPase activity incubated for 10 mins in presence of ATP; procedure, shortened: as §2
[37] = biological target: T2, P-type sodium-transporting ATPase4 (Plasmodium falciparum (isolate 3D7)) (UniProt A0A143ZZK9); assay: Inhibition of Plasmodium falciparum 3D7 ATP4 assessed as reduction in Na+-ATPase activity at 2 uM incubated for 10 mins under high [Na+] condition in absence of KAE609
T2 sequence (whole entry): T1 sequence (A0A143ZZK9 whole entry)

Plasmodium falciparum [38] = assay: Antiplasmodial activity against Plasmodium falciparum 3D7 infected in RBC assessed as reduction in extracellular parasite growth at 0.7 µM measured for 8 hrs by Giemsa-staining based microscopic analysis; parameters: scale not given: the % may be the effect or the level left

SMILES | EC50 (Plasmodium falciparum [1]) | CC50 (HepG2) | solubility kinetic [2] | intrinsic clearance (CLint) [3] | intrinsic clearance (CLint) [5] | logD [6] | EC50 (Plasmodium falciparum [7]) | EC50 (Plasmodium falciparum [8]) | EC50 (Plasmodium falciparum [9]) | EC50 (Plasmodium falciparum [10]) | EC50 (Plasmodium falciparum [17]) | EC50 (Plasmodium falciparum [18]) | EC50 (Plasmodium falciparum [19]) | EC50 (Plasmodium falciparum [20]) | EC50 (Plasmodium falciparum [21]) | other results
COc1cc(NC(=O)Cn2ccc3cc(F)c(-c4cnn(C)c4)cc32)cc(OC)c1OC | 0.007 µM | > 40 µM | 2.7 µM (≈ 1.18 µg/mL) | 69 µL/min/mg | 1.9 uL/min/10^6 cells | 3.2 | 0.004 µM | 0.047 µM | 0.044 µM | 0.044 µM | 0.01 µM | 0.042 µM | 0.04 µM | 0.019 µM | 0.023 µM | intrinsic clearance (CLint) [4]: 90 µL/min/mg; IC50 (Plasmodium falciparum [11]): 0.0173 µM; Activity (Plasmodium falciparum [12]): Active; Activity (Plasmodium falciparum [13]): Active; Activity (Plasmodium falciparum [14]): Active; log10MIR (Plasmodium falciparum [15]): 8.7; Activity (Plasmodium falciparum [16]): Active; Activity (Plasmodium falciparum [22]): Active; Activity (Plasmodium falciparum [23]): ~24%; EC50 (Plasmodium falciparum [24]): 0.19 µM; EC50 (Plasmodium falciparum [25]): 0.18 µM
C[C@H]1Cc2c([nH]c3cc(Cl)c(F)cc23)[C@@]2(N1)C(=O)Nc1ccc(Cl)cc12 [CIPARGAMIN] | – | – | – | – | – | – | 0.001 µM | < 0.002 µM | < 0.002 µM | 0.002 µM | 0.004 µM | > 0.1 µM | 0.003 µM | 0.002 µM | 0.004 µM | Activity (Plasmodium falciparum [26]): inactive; Activity (Plasmodium falciparum [27]): inactive; Activity (Plasmodium falciparum [28]): inactive; Activity (Plasmodium falciparum [29]): inactive; Activity (Plasmodium falciparum [30]): inactive; Activity (Plasmodium falciparum [31]): ~24%
C[C@@H]1CC[C@H]2[C@@H](C)C(=O)O[C@@H]3O[C@@]4(C)CC[C@@H]1[C@]32OO4 [ARTEMISININ] | – | – | – | – | – | – | – | – | – | – | – | – | – | – | – | Activity (Plasmodium berghei [32]): 2.6%; Activity (Plasmodium berghei [33]): 92.4%
Cn1cc(-c2ccc3c(C#N)cn(CC(=O)Nc4ccccc4Cl)c3c2)cn1 | 0.24 µM | > 40 µM | 4.9 µM (≈ 1.91 µg/mL) | 62 µL/min/mg | 59 uL/min/10^6 cells | 3 | – | – | – | – | – | – | – | – | – | IC50 [34]: 0.15 µM; IC50 [35]: 1.1 µM; IC50 [36]: 0.23 µM and 1.1 µM; inhibition [37]: Active
N#Cc1cc(NC(=O)[C@H]2c3ccccc3C(=O)N(CC(F)(F)F)[C@@H]2c2cccnc2)ccc1F [SJ-733] | – | – | – | – | – | – | 0.061 µM | 0.579 µM | 0.537 µM | 0.533 µM | 0.095 µM | > 10 µM | – | – | – | Activity (Plasmodium falciparum [38]): ~24%
